Source: ChEMBL document CHEMBL1145936, “Rational design of an indolebutanoic acid derivative as a novel aldose reductase inhibitor based on docking and 3D QSAR studies of phenethylamine derivatives” (J Med Chem, 2003)

target: Aldo-keto reductase family 1 member B1 (Sus scrofa, UniProt P80276); assay: Inhibition of pig kidney aldose reductase (ALR2)
Method in brief: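 Enzyme prepared from pig kidney and assayed in vitro following a previously published method. Inhibition read spectrophotometrically at 340 nm; IC50 values reported. Tolrestat served as positive control.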

Row | SMILES | IC50 [µM]
1 | O=C(O)CCC(=O)NCCc1ccc(F)cc1 | 94
2 | O=C(O)/C=C/C(=O)NCc1ccccc1 | 150
3 | COc1ccc(CCNC(=O)CCC(=O)O)cc1 | 170
4 | O=C(O)CCCC(=O)NCCc1ccc(Br)cc1 | 110
5 | CC(=O)NCCc1ccc(O)cc1 | 160
6 | CCCCCCCCCC(=O)NCCc1ccc(O)cc1 | 110
7 | COc1ccc(CCNC(=O)c2ccccc2C(=O)O)cc1 | 177
8 | O=C(O)c1ccccc1C(=O)NCc1ccccc1 | 180
9 | O=C(O)CCC(=O)NCc1ccccc1 | 141
10 | CCCCCCCCCCCC(=O)NCCc1ccc(O)cc1 | 110
11 | O=C(NCCc1ccc(O)cc1)c1ccccc1 | 160
12 | O=C(O)/C=C/C(=O)NCCc1ccc(F)cc1 | 75
13 | O=C(O)/C=C/C(=O)NCCc1ccc(Br)cc1 | 99
14 | O=C(O)c1ccccc1C(=O)NCCc1ccc(Br)cc1 | 81
15 | O=C(O)c1ccccc1C(=O)NCCc1ccccc1 | 88
16 | O=C(O)/C=C/C(=O)NCCc1ccccc1 | 73
17 | O=C(O)CCC(=O)NCCc1ccccc1 | 78
18 | O=C(O)/C=C/C(=O)n1ccc2ccccc21 | 37
19 | O=C(O)CCC(=O)Nc1ccccc1 | 192
20 | O=C(O)CCC(=O)NCCc1ccc(Br)cc1 | 94
21 | O=C(O)c1ccccc1C(=O)NCCc1ccc(Cl)cc1 | 203
22 | O=C(O)c1ccccc1C(=O)NCCc1ccc(O)cc1 | 340
23 | O=C(O)CCCC(=O)NCc1ccccc1 | 133
24 | COc1cc(C(=O)NCCc2ccc(O)cc2)cc(OC)c1OC | 100

Row | SMILES | IC50 [µM]
25 | O=C(O)CCCC(=O)NCCc1ccc(F)cc1 | 76
26 | O=C(O)c1ccccc1C(=O)N1CCc2ccccc21 | 95
27 | O=C(O)CCC(=O)NCCc1ccc(O)cc1 | 390
28 | O=C(O)/C=C/C(=O)NCCc1ccc(Cl)cc1 | 112
29 | O=C(O)c1ccccc1C(=O)n1ccc2ccccc21 | 30
30 | O=C(O)c1ccccc1C(=O)NCCc1ccc(F)cc1 | 88
31 | O=C(O)CCC(=O)NCCc1ccc(Cl)cc1 | 99
32 | O=C(O)CCCC(=O)NCCc1ccc(Cl)cc1 | 154
33 | COc1ccc(CCNC(=O)/C=C/C(=O)O)cc1 | 155
34 | O=C(O)CCCC(=O)NCCc1ccccc1 | 104
35 | O=C(O)/C=C/C(=O)NCCc1ccc(O)cc1 | 80
36 | O=C(O)/C=C/C(=O)Nc1ccccc1 | 182
37 | O=C(O)CCC(=O)n1ccc2c(O)cccc21 | 7.4
38 | O=C(O)/C=C/C(=O)N1CCc2ccccc21 | 40
39 | CCCCCCCCCCCCCCCC(=O)NCCc1ccc(O)cc1 | 150
40 | COc1ccc(CCNC(=O)CCCC(=O)O)cc1 | 185
41 | O=C(O)CCCC(=O)Nc1ccccc1 | 440
42 | O=C(O)CCC(=O)n1ccc2ccccc21 | 24
43 | O=C(O)CCC(=O)N1CCc2ccccc21 | 102
44 | CCCCC(=O)NCCc1ccc(O)cc1 | 130
45 | CCCCCCCC(=O)NCCc1ccc(O)cc1 | 120
46 | CCC(C)C(=O)NCCc1ccc(O)cc1 (stereo not drawn) | 1800
47 | O=C(O)c1ccccc1C(=O)Nc1ccccc1 | 227
48 | COc1ccc2c(C(=S)N(C)CC(=O)O)cccc2c1C(F)(F)F [TOLRESTAT] | 16
